Measured values from ChEMBL document CHEMBL1148968 (J Nat Prod, 2004).
Active and inactive are the calls of the source. The rule behind the calls is not given here.

What was measured:
[1] = molecular target: T1, Hypoxia inducible factors; HIF-1-alpha, HIF-2-alpha (Homo sapiens, UniProt Q16665+Q99814); assay: Inhibition of hypoxia-induced HIF1 activation in human T47D cells carrying […] reporter gene measured by luciferase activity; type: cell-based
Procedure, shortened: (§1)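 T47D cells were transiently transfected with the pTK-HRE3-luc reporter (erythropoietin HRE). They were pretreated with compound for 30 min, then held 16 h at 1% O2/5% CO2/94% N2. Luciferase activity was reported as % inhibition versus the induced control. One representative experiment, run in quadruplicate, mean ± SE.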

[2] = molecular target: T1, Hypoxia inducible factors; HIF-1-alpha, HIF-2-alpha; assay: Inhibition of hypoxia-induced HIF1 activation in human T47D cells carrying […] reporter gene measured by luciferase activity at 1.78 uM; type: cell-based; procedure, shortened: as §1
T47D [3] = assay: Inhibition of hypoxia-induced secreted VEGF protein level in human T47D cells at 1 uM by ELISA; type: functional
Procedure, shortened: (§2)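 T47D cells seeded at 3.56×10^5/well in DMEM/F12 with 10% FBS and grown 24 h. Half the medium was replaced with serum-free medium containing compound. After a 30 min pretreatment, cells were held 16 h at 1% O2. VEGF in conditioned medium was measured by human VEGF ELISA and normalized to viable cell count (hemocytometer). Triplicate, mean ± SE, ANOVA/Fisher's PLSD.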

T47D [4] = assay: Inhibition of hypoxia-induced secreted VEGF protein level in human T47D cells at 3 uM by ELISA; type: functional; procedure, shortened: as §2
T47D [5] = assay: Reduction of human T47D cell colony formation under hypoxic condition at 1 uM by clonogenic survival assay; type: functional
Procedure, shortened: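 T47D cells seeded at 400 cells per 100 mm dish and allowed to adhere 4 h. Half the medium was replaced with serum-free medium containing compound. After a 30 min pretreatment, cells were held 24 h at 1% O2 (normoxic comparison run in parallel). Medium was then refreshed and cells grown 2–3 weeks under normoxia. Colonies were methanol-fixed and stained with crystal violet, and those over 50 cells counted.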

T47D [6] = assay: Inhibition of human T47D cell proliferation/viability up to 100 uM after 48 hrs by MTT assay; type: functional
Procedure, shortened: (§3)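 Cells grown in DMEM/F12 with 10% FBS and antibiotics, seeded at 3×10^4/well, incubated 24 h at 37 °C. Compound diluted in serum-free medium, tested at 10^-9 to 10^-4 M for 48 h under normoxia. MTT added to 0.25 mg/mL final for 4 h at 37 °C, then lysed in 0.04 N HCl/isopropanol, A570 read.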

MCF7 = assay: Inhibition of human MCF7 cell proliferation/viability up to 100 uM after 48 hrs by MTT assay; type: functional; procedure, shortened: as §3
MDA-MB-231 = assay: Inhibition of human MDA-MB-231 cell proliferation/viability up to 100 uM after 48 hrs by MTT assay; type: functional; procedure, shortened: as §3
[7] = Inhibition of african green monkey Vero cell proliferation/viability up to 100 uM after 48 hrs by MTT assay; type: cell-based; conditions: chlorocebus sabaeus, Vero cells; procedure, shortened: as §3
SK-BR-3 = assay: Inhibition of human SK-BR-3 cell proliferation/viability at 100 uM after 48 hrs by MTT assay; type: functional; conditions: SK-BR-3, 48 h; procedure, shortened: as §3
T47D [8] = assay: Blockade of HIF1alpha protein expression in hypoxia-induced human T47D cells at 1 uM under 30 mins in normoxic condition followed by 4 hrs in hypoxic condition; type: functional, cell-based
Procedure, shortened: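 T47D nuclear HIF-1α (and HIF-1β) measured by Western blot of nuclear extracts. Exponentially grown cells were pretreated 30 min under normoxia (95% air), then held 4 h at 1% O2.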

[9] = Inhibition of electron transport pathway in C57B1/6 mouse liver mitochondria; type: functional
Mus musculus = species: Mus musculus; assay: Inhibition of C57B1/6 mouse liver mitochondrial activity in presence of succinate; type: functional

- EC50 [1]: 400 nM
- IC50 [1]: 400 nM
- inhibition [2]: 88%
- IC50 [9]: 800 nM
SMILES: CC1=C[C@@H](O)C(C(C)CC[C@@H]2[C@@H](C)[C@]3(C)CC[C@@]2(C)O3)CC1 (some centres undefined) [LAURENDITERPENOL]
- inhibition at 1 µM (T47D [3]): 55%
- inhibition at 3 µM (T47D [4]): 80%
- inhibition at 1 µM (T47D [5]): 50%
- inhibition (INH) (T47D [6]): <50%
- inhibition (INH) (MCF7): <50%
- inhibition (INH) (MDA-MB-231): <50%
- inhibition at 48 h [7]: < 50%
- inhibition at 100 µM (SK-BR-3): 63%
- Activity (T47D [8]): Active
- Activity (Mus musculus): inactive
